According to ChEMBL document CHEMBL3632558, “Synthesis, antimycobacterial and antibacterial activity of l-[(1R,2S)-2-fluorocyclopropyl]naphthyridone derivatives containing an oxime-functionalized pyrrolidine moiety” (2015):
Converted amounts (≈) assume the structure as drawn.

Key:
Type in all cases: functional
Enterococcus faecium [1] = experiment: Antibacterial activity against Enterococcus faecium 14-2 after 18 to 24 hrs
Outline: (§1)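 MIC by standard NCCLS reference procedure (M100-S11); lowest concentration of compound inhibiting visible bacterial growth after incubation at 35 °C for 18–24 h, read as complete inhibition of growth. Ciprofloxacin, levofloxacin and moxifloxacin run alongside as reference agents.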

Staphylococcus aureus [2] = experiment: Antibacterial activity against Staphylococcus aureus CMCC 26003 after 18 to 24 hrs; outline: as §1
Escherichia coli [3] = experiment: Antibacterial activity against ESBL-positive Escherichia coli 14-2 after 18 to 24 hrs; outline: as §1
[4] = system: Staphylococcus epidermidis; experiment: Antibacterial activity against methicillin-resistant Staphylococcus epidermidis 14-22 after 18 to 24 hrs
Pseudomonas aeruginosa [5] = experiment: Antibacterial activity against Pseudomonas aeruginosa 14-16 after 18 to 24 hrs; outline: as §1
Klebsiella pneumoniae [6] = experiment: Antibacterial activity against ESBL-positive Klebsiella pneumoniae 14-18 after 18 to 24 hrs; outline: as §1
[7] = system: Staphylococcus epidermidis; experiment: Antibacterial activity against methicillin-resistant Staphylococcus epidermidis 14-37 after 18 to 24 hrs
Enterococcus faecalis [8] = experiment: Antibacterial activity against Enterococcus faecalis 14-1 after 18 to 24 hrs; outline: as §1
Staphylococcus aureus [9] = experiment: Antibacterial activity against methicillin-resistant Staphylococcus aureus 14-4 after 18 to 24 hrs
Enterococcus faecium [10] = experiment: Antibacterial activity against Enterococcus faecium 14-6 after 18 to 24 hrs; outline: as §1
Escherichia coli [11] = experiment: Antibacterial activity against ESBL-positive Escherichia coli 14-1 after 18 to 24 hrs; outline: as §1
Klebsiella pneumoniae [12] = experiment: Antibacterial activity against ESBL-positive Klebsiella pneumoniae 14-17 after 18 to 24 hrs; outline: as §1
Escherichia coli [13] = experiment: Antibacterial activity against Escherichia coli 14-1 after 18 to 24 hrs; outline: as §1
Staphylococcus aureus [14] = experiment: Antibacterial activity against methicillin-sensitive Staphylococcus aureus 14-3 after 18 to 24 hrs; outline: as §1
Klebsiella pneumoniae [15] = experiment: Antibacterial activity against Klebsiella pneumoniae 14-2 after 18 to 24 hrs; outline: as §1
Pseudomonas aeruginosa [16] = experiment: Antibacterial activity against Pseudomonas aeruginosa 14-15 after 18 to 24 hrs; outline: as §1
Staphylococcus aureus [17] = experiment: Antibacterial activity against methicillin-sensitive Staphylococcus aureus 14-2 after 18 to 24 hrs; outline: as §1
[18] = system: Mycobacterium tuberculosis; experiment: Antimycobacterial activity against Mycobacterium tuberculosis H37Rv ATCC 27294 by alamar blue assay
Outline: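 Microplate Alamar Blue Assay; MIC is the lowest concentration giving ≥90% reduction in fluorescence relative to the mean of replicate bacterium-only controls. MDR strain 6133 is resistant to isoniazid and rifampicin.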

Klebsiella pneumoniae [19] = experiment: Antibacterial activity against Klebsiella pneumoniae 14-3 after 18 to 24 hrs; outline: as §1
[20] = system: Staphylococcus epidermidis; experiment: Antibacterial activity against methicillin-sensitive Staphylococcus epidermidis 14-2 after 18 to 24 hrs; outline: as §1
Staphylococcus aureus [21] = experiment: Antibacterial activity against methicillin-sensitive Staphylococcus aureus 14-4 after 18 to 24 hrs; outline: as §1
Enterococcus faecalis [22] = experiment: Antibacterial activity against Enterococcus faecalis 14-2 after 18 to 24 hrs; outline: as §1
Enterococcus faecium [23] = experiment: Antibacterial activity against Enterococcus faecium 14-1 after 18 to 24 hrs; outline: as §1
Klebsiella pneumoniae [24] = experiment: Antibacterial activity against Klebsiella pneumoniae 14-4 after 18 to 24 hrs; outline: as §1
Streptococcus pneumoniae = experiment: Antibacterial activity against Streptococcus pneumoniae ATCC 19615 after 18 to 24 hrs; outline: as §1
Staphylococcus aureus [25] = experiment: Antibacterial activity against methicillin-resistant Staphylococcus aureus 14-5 after 18 to 24 hrs
Pseudomonas aeruginosa [26] = experiment: Antibacterial activity against Pseudomonas aeruginosa 14-19 after 18 to 24 hrs; outline: as §1
Escherichia coli [27] = experiment: Antibacterial activity against Escherichia coli 14-2 after 18 to 24 hrs; outline: as §1
Escherichia coli [28] = experiment: Antibacterial activity against Escherichia coli ATCC 25922 after 18 to 24 hrs; outline: as §1
Pseudomonas aeruginosa [29] = experiment: Antibacterial activity against Pseudomonas aeruginosa ATCC 27853 after 18 to 24 hrs; outline: as §1
Enterococcus faecium [30] = experiment: Antibacterial activity against Enterococcus faecium 14-5 after 18 to 24 hrs; outline: as §1
Pseudomonas aeruginosa [31] = experiment: Antibacterial activity against Pseudomonas aeruginosa 14-14 after 18 to 24 hrs; outline: as §1
Pseudomonas aeruginosa [32] = experiment: Antibacterial activity against Pseudomonas aeruginosa 14-9 after 18 to 24 hrs; outline: as §1
[33] = system: Staphylococcus epidermidis; experiment: Antibacterial activity against methicillin-resistant Staphylococcus epidermidis 14-21 after 18 to 24 hrs
[34] = system: Staphylococcus epidermidis; experiment: Antibacterial activity against methicillin-resistant Staphylococcus epidermidis 14-39 after 18 to 24 hrs
Klebsiella pneumoniae [35] = experiment: Antibacterial activity against Klebsiella pneumoniae 14-1 after 18 to 24 hrs; outline: as §1
Klebsiella pneumoniae [36] = experiment: Antibacterial activity against ESBL-positive Klebsiella pneumoniae 14-19 after 18 to 24 hrs; outline: as §1
Staphylococcus aureus [37] = experiment: Antibacterial activity against methicillin-sensitive Staphylococcus aureus 14-1 after 18 to 24 hrs; outline: as §1

Structure (SMILES) | MIC (Enterococcus faecium [1]) | MIC (Staphylococcus aureus [2]) | MIC (Escherichia coli [3]) | MIC [4] | MIC (Pseudomonas aeruginosa [5]) | MIC (Klebsiella pneumoniae [6]) | MIC [7] | MIC (Enterococcus faecalis [8]) | MIC (Staphylococcus aureus [9]) | MIC (Enterococcus faecium [10]) | MIC (Escherichia coli [11]) | MIC (Klebsiella pneumoniae [12]) | MIC (Escherichia coli [13]) | MIC (Staphylococcus aureus [14]) | MIC (Klebsiella pneumoniae [15]) | MIC (Pseudomonas aeruginosa [16]) | MIC (Staphylococcus aureus [17]) | MIC90 [18] | MIC (Klebsiella pneumoniae [19]) | MIC [20] | also measured
Cc1ccc(CO/N=C2\CN(c3nc4c(cc3F)c(=O)c(C(=O)O)cn4[C@@H]3C[C@@H]3F)CC2CN)cc1 (some centres undefined) | 0.5 µg/mL (≈ 1.01 µM) | < 0.008 µg/mL | 64 µg/mL (≈ 129 µM) | 2 µg/mL (≈ 4.02 µM) | 8 µg/mL (≈ 16.1 µM) | 8 µg/mL (≈ 16.1 µM) | 8 µg/mL (≈ 16.1 µM) | 32 µg/mL (≈ 64.3 µM) | 8 µg/mL (≈ 16.1 µM) | 4 µg/mL (≈ 8.04 µM) | 2 µg/mL (≈ 4.02 µM) | 8 µg/mL (≈ 16.1 µM) | 16 µg/mL (≈ 32.2 µM) | < 0.008 µg/mL | 128 µg/mL (≈ 257 µM) | 8 µg/mL (≈ 16.1 µM) | < 0.008 µg/mL | < 0.25 µg/mL | 64 µg/mL (≈ 129 µM) | 8 µg/mL (≈ 16.1 µM) | MIC (Staphylococcus aureus [21]): 0.015 µg/mL (≈ 0.0302 µM); MIC (Enterococcus faecalis [22]): < 0.008 µg/mL; MIC (Enterococcus faecium [23]): 0.5 µg/mL (≈ 1.01 µM); MIC (Klebsiella pneumoniae [24]): 128 µg/mL (≈ 257 µM); MIC (Streptococcus pneumoniae): < 0.008 µg/mL; MIC (Staphylococcus aureus [25]): 4 µg/mL (≈ 8.04 µM); MIC (Pseudomonas aeruginosa [26]): 8 µg/mL (≈ 16.1 µM); MIC (Escherichia coli [27]): 32 µg/mL (≈ 64.3 µM); MIC (Escherichia coli [28]): < 0.008 µg/mL; MIC (Pseudomonas aeruginosa [29]): 4 µg/mL (≈ 8.04 µM); MIC (Enterococcus faecium [30]): 8 µg/mL (≈ 16.1 µM); MIC (Pseudomonas aeruginosa [31]): 8 µg/mL (≈ 16.1 µM); MIC (Pseudomonas aeruginosa [32]): 8 µg/mL (≈ 16.1 µM); MIC [33]: 4 µg/mL (≈ 8.04 µM); MIC [34]: 16 µg/mL (≈ 32.2 µM); MIC (Klebsiella pneumoniae [35]): 64 µg/mL (≈ 129 µM); MIC (Klebsiella pneumoniae [36]): 128 µg/mL (≈ 257 µM); MIC (Staphylococcus aureus [37]): 2 µg/mL (≈ 4.02 µM)
NCC1CN(c2nc3c(cc2F)c(=O)c(C(=O)O)cn3[C@@H]2C[C@@H]2F)C/C1=N\OCc1ccc(Cl)cc1 (some centres undefined) | 2 µg/mL (≈ 3.86 µM) | < 0.008 µg/mL | 32 µg/mL (≈ 61.8 µM) | 4 µg/mL (≈ 7.72 µM) | 8 µg/mL (≈ 15.4 µM) | 8 µg/mL (≈ 15.4 µM) | 8 µg/mL (≈ 15.4 µM) | 32 µg/mL (≈ 61.8 µM) | 16 µg/mL (≈ 30.9 µM) | 8 µg/mL (≈ 15.4 µM) | 4 µg/mL (≈ 7.72 µM) | 8 µg/mL (≈ 15.4 µM) | 32 µg/mL (≈ 61.8 µM) | 0.015 µg/mL (≈ 0.029 µM) | 128 µg/mL (≈ 247 µM) | 8 µg/mL (≈ 15.4 µM) | < 0.008 µg/mL | 0.342 µg/mL (≈ 0.66 µM) | 64 µg/mL (≈ 124 µM) | 16 µg/mL (≈ 30.9 µM) | MIC (Staphylococcus aureus [21]): 0.03 µg/mL (≈ 0.0579 µM); MIC (Enterococcus faecalis [22]): 0.125 µg/mL (≈ 0.241 µM); MIC (Enterococcus faecium [23]): 2 µg/mL (≈ 3.86 µM); MIC (Klebsiella pneumoniae [24]): 128 µg/mL (≈ 247 µM); MIC (Streptococcus pneumoniae): 0.015 µg/mL (≈ 0.029 µM); MIC (Staphylococcus aureus [25]): 32 µg/mL (≈ 61.8 µM); MIC (Pseudomonas aeruginosa [26]): 8 µg/mL (≈ 15.4 µM); MIC (Escherichia coli [27]): 32 µg/mL (≈ 61.8 µM); MIC (Escherichia coli [28]): 0.125 µg/mL (≈ 0.241 µM); MIC (Pseudomonas aeruginosa [29]): 4 µg/mL (≈ 7.72 µM); MIC (Enterococcus faecium [30]): 4 µg/mL (≈ 7.72 µM); MIC (Pseudomonas aeruginosa [31]): 8 µg/mL (≈ 15.4 µM); MIC (Pseudomonas aeruginosa [32]): 4 µg/mL (≈ 7.72 µM); MIC [33]: 4 µg/mL (≈ 7.72 µM); MIC [34]: 8 µg/mL (≈ 15.4 µM); MIC (Klebsiella pneumoniae [35]): 128 µg/mL (≈ 247 µM); MIC (Klebsiella pneumoniae [36]): 64 µg/mL (≈ 124 µM); MIC (Staphylococcus aureus [37]): 2 µg/mL (≈ 3.86 µM)
NC1CN(c2nc3c(cc2F)c(=O)c(C(=O)O)cn3[C@@H]2C[C@@H]2F)C/C1=N\OCc1ccccc1 (some centres undefined) | 64 µg/mL (≈ 136 µM) | < 0.008 µg/mL | > 128 µg/mL | 32 µg/mL (≈ 68.2 µM) | 32 µg/mL (≈ 68.2 µM) | 32 µg/mL (≈ 68.2 µM) | 64 µg/mL (≈ 136 µM) | 64 µg/mL (≈ 136 µM) | 32 µg/mL (≈ 68.2 µM) | > 128 µg/mL | 128 µg/mL (≈ 273 µM) | 32 µg/mL (≈ 68.2 µM) | > 128 µg/mL | 0.5 µg/mL (≈ 1.07 µM) | > 128 µg/mL | 32 µg/mL (≈ 68.2 µM) | < 0.008 µg/mL | 1.92 µg/mL (≈ 4.09 µM) | > 128 µg/mL | 64 µg/mL (≈ 136 µM) | MIC (Staphylococcus aureus [21]): 1 µg/mL (≈ 2.13 µM); MIC (Enterococcus faecalis [22]): 1 µg/mL (≈ 2.13 µM); MIC (Enterococcus faecium [23]): 64 µg/mL (≈ 136 µM); MIC (Klebsiella pneumoniae [24]): > 128 µg/mL; MIC (Streptococcus pneumoniae): 0.5 µg/mL (≈ 1.07 µM); MIC (Staphylococcus aureus [25]): 64 µg/mL (≈ 136 µM); MIC (Pseudomonas aeruginosa [26]): 32 µg/mL (≈ 68.2 µM); MIC (Escherichia coli [27]): > 128 µg/mL; MIC (Escherichia coli [28]): 0.5 µg/mL (≈ 1.07 µM); MIC (Pseudomonas aeruginosa [29]): 16 µg/mL (≈ 34.1 µM); MIC (Enterococcus faecium [30]): 128 µg/mL (≈ 273 µM); MIC (Pseudomonas aeruginosa [31]): 32 µg/mL (≈ 68.2 µM); MIC (Pseudomonas aeruginosa [32]): 32 µg/mL (≈ 68.2 µM); MIC [33]: 32 µg/mL (≈ 68.2 µM); MIC [34]: 64 µg/mL (≈ 136 µM); MIC (Klebsiella pneumoniae [35]): > 128 µg/mL; MIC (Klebsiella pneumoniae [36]): > 128 µg/mL; MIC (Staphylococcus aureus [37]): 16 µg/mL (≈ 34.1 µM)
